Reference: ChEMBL document CHEMBL1781903, “Antiprotozoal activity of chloroquinoline based chalcones” (Eur J Med Chem, 2011)
Calls of active or inactive are those of the source. The rule behind the calls is not given here.

What was measured:
[1] = tested on: Plasmodium falciparum; experiment: Inhibition of Plasmodium falciparum falcipain
[2] = Inhibition of beta-haematin formation after 24 hrs by microtiter plate assay; assay type: functional
Method in brief: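 Compound mixed with haemin (1 mg/mL in DMSO), water and 0.5 M acetate buffer at pH 4.7, then incubated 24 h. Unreacted haemin removed by three DMSO washes with centrifugation at 1500 g. β-haematin dissolved in 2 M NaOH, diluted twofold, absorbance read at 405 nm. IC50 taken from the data. Chloroquine and quinine as positive controls; at least triplicate.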

[3] = tested on: Plasmodium falciparum; experiment: Inhibition of Plasmodium falciparum cysteine protease
[4] = tested on: Entamoeba histolytica; experiment: […] activity against Entamoeba histolytica HM-1:IMSS trophozoites after 72 hrs by microdilution method; assay type: functional, organism-based
Method in brief: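 E. histolytica trophozoites in TYIS-33 medium; DMSO stocks (1 mg/mL) twofold serially diluted, 1.7×10^4 amoebae/well, nitrogen-gassed, 37 °C for 72 h. Methanol-fixed, eosin-stained, dye released in 0.1 N NaOH, OD 490 nm. Triplicate per concentration, repeated thrice. % inhibition vs log concentration, IC50 from linear regression; metronidazole as reference.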

[5] = tested on: Plasmodium falciparum; experiment: Antimicrobial activity against chloroquine-sensitive Plasmodium falciparum 3D7 assessed as inhibition of [3H] hypoxanthine incorporation after 24 hrs by scintillation counting; assay type: functional, organism-based
Method in brief: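 Synchronized ring-stage 3D7 culture at 0.5% parasitemia and 1% haematocrit in supplemented RPMI-1640, exposed to serially diluted DMSO stocks for 24 h. [3H]-hypoxanthine added at 0.5 µCi/well for a further 24 h, then DNA harvested onto filter mats and counted by β-scintillation. IC50 from log sigmoid dose-response curves. At least triplicate; chloroquine and quinine as references.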

[6] = tested on: Radical scavenging activity; experiment: Antioxidant activity assessed as DPPH radical scavenging activity at 80 uM after 30 mins; assay type: functional
Method in brief: (§1)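 Compounds added to DPPH• in methanol, kept in the dark at room temperature for 30 min, absorbance read at 540 nm. Scavenging given as % decrease in absorbance relative to a drug-free DPPH• control, with a MeOH/DMSO background control. Ascorbic acid as comparator; triplicate.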

[7] = Inhibition of beta-haematin formation at 100 uM after 24 hrs by microtiter plate assay; assay type: functional
[8] = Toxicity in human RBC assessed as hemolysis at 100 uM after 48 hrs; assay type: cell-based, Erythrocyte; conditions: red blood cells (RBC), read-out: Activity
Method in brief: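 Fresh human red blood cells at 1% haematocrit in culture medium, incubated 48 h with compound at 100 μM, absorbance read at 412 nm. % haemolysis calculated against 0.5% Triton X100 as the 100% control. At least triplicate, mean ± s.d.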

[9] = tested on: Plasmodium falciparum; experiment: Antimicrobial activity against chloroquine-sensitive Plasmodium falciparum 3D7 assessed as inhibition of [3H] hypoxanthine incorporation at 100 uM after 24 hrs by scintillation counting; assay type: functional
[10] = tested on: MCF7; experiment: Cytotoxicity against human MCF7 cells after 48 hrs by MTT assay; assay type: cell-based; conditions: MCF7, 48 h
Method in brief: (§2)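 MCF-7 cells grown in DMEM with 10% FCS and penicillin/streptomycin, seeded at 1.2×10^4 cells/well and grown 48 h before treatment. Stocks prepared in 20% (v/v) DMSO and diluted in medium. After 48 h at 37 °C, MTT (5 mg/mL) added for 4 h, formazan dissolved in DMSO, A570 read with 655 nm reference. Viability relative to untreated cells; triplicate.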

[11] = Cytotoxicity against human MCF7 cells assessed as cell growth inhibition at 100 uM after 48 hrs by MTT assay; assay type: cell-based; conditions: read-out: GI; method in brief: as §2
[12] = tested on: MCF7; experiment: Cytotoxicity against human MCF7 cells assessed as cell growth inhibition after 48 hrs by MTT assay; assay type: cell-based; conditions: mcf7, 48 h; method in brief: as §2
[13] = Cytotoxicity against human MCF7 cells assessed as cell growth inhibition at 50 uM after 48 hrs by MTT assay; assay type: cell-based; conditions: read-out: GI; method in brief: as §2
[14] = tested on: Entamoeba histolytica; experiment: Ratio of metronidazole IC50 to compound IC50 for Entamoeba histolytica HM-1:IMSS trophozoites; assay type: functional
[15] = tested on: Plasmodium falciparum; experiment: Antimicrobial activity against chloroquine-resistant Plasmodium falciparum FCB1; assay type: functional, organism-based; conditions: FcB1/Columbia
[16] = tested on: Radical scavenging activity; experiment: Antioxidant activity assessed as DPPH radical scavenging activity after 30 mins; assay type: functional; method in brief: as §1

| Structure (SMILES) | inhibition [1] | inhibition [3] | IC50 [4] [µM] | IC50 [5] [µM] | IC50 [16] [µM] | IC50 [2] [µM] | Activity [6] [%] | inhibition [7] [%] | hemolysis at 48 h, 100 µM [8] [%] | inhibition at 100 µM [9] [%] | IC50 [10] [µM] | inhibition at 48 h, 100 µM [11] [%] | Activity [12] | inhibition at 48 h, 50 µM [13] [%] | Ratio IC50 [14] | IC50 [15] [µM] |
| --- | --- | --- | --- | --- | --- | --- | --- | --- | --- | --- | --- | --- | --- | --- | --- | --- |
| Cc1ncc([N+](=O)[O-])n1CCO [METRONIDAZOLE] |  |  | 1.46 |  |  |  |  |  |  |  | > 100 |  |  |  |  |  |
| CCN(CC)CCCC(C)Nc1ccnc2cc(Cl)ccc12 (configuration not stated) [CHLOROQUINE] |  |  |  |  |  | 25 | 4.06 |  | 0.72 |  |  |  |  |  |  |  |
| C=C[C@H]1C[N@@]2CC[C@H]1C[C@H]2[C@H](O)c1ccnc2ccc(OC)cc12 [QUININE] |  |  |  |  |  |  |  |  | 1.22 |  |  |  |  |  |  |  |
| C=C[C@H]1CN2CC[C@H]1C[C@H]2[C@H](O)c1ccnc2ccc(OC)cc12 [QUININE] |  |  |  | 0.14 |  | 65.8 | 2.65 |  |  |  |  |  |  |  |  |  |
| C/C(=C\c1cc2cc(C)ccc2nc1Cl)C(=O)c1cccc(Cl)c1 | inactive | inactive | 0.06 | > 100 |  | > 100 |  | 14.4 | 1.24 | 8.74 | > 100 |  |  |  |  |  |
| O=C(/C=C/c1cc2ccccc2nc1Cl)c1ccc(Cl)cc1 | inactive | inactive | 0.05 | 39.2 |  | > 100 | 3.69 | 19.5 | 1.74 |  | > 100 |  |  |  | 29.2 | > 200 |
| C/C(=C\c1cc2ccccc2nc1Cl)C(=O)c1cccc(Br)c1 | inactive | inactive | 3.65 | > 100 |  | > 100 | 1.43 | 9.35 | 2.17 | 34.3 |  |  |  |  |  |  |
| Cc1ccc2cc(/C=C/C(=O)c3ccc(Cl)cc3)c(Cl)nc2c1 | inactive | inactive | 6.91 |  |  |  |  |  |  |  |  |  |  |  |  | > 200 |
| O=C1O[C@H]([C@@H](O)CO)C(O)=C1O [ASCORBIC ACID] |  |  |  |  | 20.1 |  |  |  |  |  |  |  |  |  |  |  |
| O=C(/C=C/c1cc2ccccc2nc1Cl)c1ccccn1 | inactive | inactive | 5.3 | 32 |  | > 100 |  | 12.3 | 1.1 |  |  |  |  |  |  |  |

The next lines start with results.

| inhibition [1] | inhibition [3] | IC50 [4] [µM] | IC50 [5] [µM] | IC50 [16] [µM] | Structure (SMILES) | IC50 [2] [µM] | Activity [6] [%] | inhibition [7] [%] | hemolysis at 48 h, 100 µM [8] [%] | inhibition at 100 µM [9] [%] | IC50 [10] [µM] | inhibition at 48 h, 100 µM [11] [%] | Activity [12] | inhibition at 48 h, 50 µM [13] [%] | Ratio IC50 [14] | IC50 [15] [µM] |
| --- | --- | --- | --- | --- | --- | --- | --- | --- | --- | --- | --- | --- | --- | --- | --- | --- |
| inactive | inactive | 7.03 | 50.4 |  | C/C(=C\c1cc2ccc(C)cc2nc1Cl)C(=O)c1cccc(Cl)c1 | > 100 | 0.78 | 5.64 | 1.44 |  |  |  |  |  |  |  |
| inactive | inactive | 2.79 | > 100 |  | C/C(=C\c1cc2cc(C)ccc2nc1Cl)C(=O)c1cccc(Br)c1 | > 100 |  | 13.3 | 1.53 | 51.1 |  |  |  |  |  |  |
| inactive | inactive | 3.38 | 44.6 |  | O=C(/C=C/c1cc2ccccc2nc1Cl)c1ccc(Br)cc1 | > 100 |  | 13.6 | 2.2 |  |  |  |  |  |  |  |
| inactive | inactive | 7.53 | 59.7 |  | Cc1ccc2cc(/C=C/C(=O)c3cccc(Br)c3)c(Cl)nc2c1 | > 100 |  | 27.5 | 1.09 |  |  |  |  |  |  |  |
| inactive | inactive | 1.03 | 50.1 |  | Cc1ccc2nc(Cl)c(/C=C/C(=O)c3cccc(Br)c3)cc2c1 | > 100 |  | 14.9 | 1.68 |  | > 100 |  |  |  |  |  |
| inactive | inactive | 0.05 | 31.3 |  | Cc1ccc2cc(/C=C/C(=O)c3ccccn3)c(Cl)nc2c1 | > 100 |  | 15 | 0.47 |  | 75.7 | 66 | Dose-dependent effect | 36 | 29.2 |  |
| inactive | inactive | 3.45 | > 100 |  | O=C(/C=C/c1cc2ccccc2nc1Cl)c1cccc(Br)c1 | > 100 |  | 16 | 1.38 | 61.2 |  |  |  |  |  |  |
| inactive | inactive | 0.09 | 47.1 |  | C/C(=C\c1cc2ccc(C)cc2nc1Cl)C(=O)c1cccc(Br)c1 | > 100 | 2.27 | 10.5 | 1.04 |  | > 100 |  |  |  | 16 |  |
| inactive | inactive | 4.09 | 74.8 |  | Cc1ccc2nc(Cl)c(/C=C/C(=O)c3ccc(Br)cc3)cc2c1 | > 100 |  | 55.4 | 1.4 |  |  |  |  |  |  |  |
| inactive | inactive | 1.45 | 31.5 |  | Cc1ccc2nc(Cl)c(/C=C/C(=O)c3ccccn3)cc2c1 | > 100 |  | 11.5 | 1.55 |  |  |  |  |  |  |  |
